Blank lines part the entries; values can stand above or below the molecule they belong to.
Key:
[1] = tested on: Mus musculus; assay: Minimum effective dose measures the in vivo N-methyl-D-aspartate glutamate receptor antagonist activity of compound and its ability to protect mice from lethality induced by 200 mg/kg ip injection of NMDA.; type: functional; settings: route intraperitoneal, read-out: MED
Procedure, shortened: (§1)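 Mice were given the compound ip 30 min before an ip challenge of NMDA at 200 mg/kg, a dose lethal to ≥95% of animals. Survival was scored with five animals tested per dose. MED was taken as the lowest dose protecting >50% of animals, meaning at least three of five survived.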

[2] = In vitro inhibition of 40 uM NMDA induced depolarization in rat cortical slices.
[3] = target: Glutamate NMDA receptor; assay: Displacement of [3H]CGS-19,755 from glutamate recognition site of N-methyl-D-aspartate glutamate receptor complex; type: protein-complex assay, Rattus norvegicus
[4] = tested on: Mus musculus; assay: Minimum effective dose measures the in vivo NMDA antagonist activity of compound and its ability to protect mice from lethality induced by 200 mg/kg ip injection of NMDA.; type: functional; settings: route intraperitoneal; for minimal effective dose: Mus musculus, ip, read-out: MED; for MED: NMDA challenge 200 mg/kg, 200 mg/kg; procedure, shortened: as §1
[5] = target: Glutamate NMDA receptor; assay: In vitro compound's ability to displace [3H]-CGS-19,755 binding as a measure of its affinity for the glutamate recognition site on the NMDA receptor complex.; type: protein-complex assay

SMILES: O=C(O)C1Cc2cc(Cc3nnn[nH]3)ccc2CN1 (stereo not drawn)
- minimal effective dose [1]: > 160 mg/kg
- IC50 [2]: 36.6 µM

SMILES: O=C(O)[C@@H]1C[C@H]2CC(CP(=O)(O)O)CC[C@H]2N1 (stereo partly drawn)
- minimal effective dose [1]: > 160 mg/kg
- IC50 [3]: > 10 µM
- IC50 [2]: > 100 µM

SMILES: O=C(O)[C@H]1C[C@@H](Cc2nnn[nH]2)CCN1
- minimal effective dose [4]: 5 mg/kg
- IC50 [2]: 4.2 µM

SMILES: O=C(O)C1Cc2cc(CP(=O)(O)O)ccc2CN1 (stereo not drawn)
- minimal effective dose [1]: > 160 mg/kg
- IC50 [3]: 13.8 µM
- IC50 [2]: 34.4 µM

SMILES: O=C(O)C1CC2CC(Cc3nnn[nH]3)CCC2CN1 (stereo not drawn)
- minimal effective dose [1]: > 160 mg/kg
- IC50 [3]: > 10 µM
- IC50 [2]: > 100 µM

SMILES: CN1CCC2(CCCC(CP(=O)(O)O)C2)CC1C(=O)O (stereo not drawn)
- minimal effective dose [4]: > 160 mg/kg
- IC50 [5]: > 10 µM

SMILES: O=C(O)C1NCCC2CC(Cc3nnn[nH]3)CCC21 (stereo not drawn)
- minimal effective dose [1]: 160 mg/kg
- IC50 [2]: 7.8 µM

SMILES: O=C(O)[C@@H]1C[C@H]2CC(Cc3nnn[nH]3)CC[C@H]2N1 (stereo partly drawn)
- minimal effective dose [1]: > 160 mg/kg
- IC50 [3]: > 10 µM
- IC50 [2]: > 100 µM

SMILES: O=C(O)C1CC2CC(CP(=O)(O)O)CCC2CN1 (stereo not drawn)
- minimal effective dose [1]: > 160 mg/kg
- IC50 [3]: > 10 µM
- IC50 [2]: > 100 µM

SMILES: O=C(O)C1CC2C[C@@H](Cc3nnn[nH]3)CCC2CN1 (stereo in doubt; 32a)
- MED [4]: 2.5 mg/kg
- IC50 [2]: 1.39 µM

SMILES: O=C(O)C1CC2C[C@@H](Cc3nnn[nH]3)CCC2CN1 (stereo in doubt; 32b)
- MED [4]: 40 mg/kg
- IC50 [2]: 4.8 µM

- IC50 [2]: 1.6 µM
SMILES: O=C(O)[C@@H]1C[C@H](CP(=O)(O)O)CCN1 [SELFOTEL]
